ChEMBL document CHEMBL1255376, “Comparative surveillance study of telavancin activity against recently collected gram-positive clinical isolates from across the United States” (2008)
In brackets after ≈: the same amount, converted by molar mass.

Legend:
Enterococcus faecium [1] = experiment: Antibacterial activity against linezolid/daptomycin-nonsusceptible vancomycin-resistant Enterococcus faecium clinical isolate by broth microdilution method; assay type: functional
Summary of the method: (§1)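 MICs by CLSI broth microdilution in frozen trays pre-loaded with serial dilutions of each agent. Quality-control strains run in parallel: E. faecalis ATCC 29212 and ATCC 51299, S. aureus ATCC 29213, S. pneumoniae ATCC 49619. Comparator susceptibility categories follow CLSI breakpoints. Methicillin resistance in staphylococci assigned from the oxacillin MIC.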

Staphylococcus = experiment: Antibacterial activity against daptomycin-nonsusceptible coagulase-negative Staphylococcus isolate 1285835 by broth microdilution method; assay type: functional
Summary of the method: (§2)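 MIC by CLSI broth microdilution in frozen microtiter trays holding serial dilutions of each agent, prepared from standard laboratory powders. E. faecalis ATCC 29212 and ATCC 51299, S. aureus ATCC 29213 and S. pneumoniae ATCC 49619 run in parallel as quality-control strains. Comparator susceptibility interpreted with CLSI breakpoints.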

Enterococcus = experiment: Antibacterial activity against vancomycin-susceptible Enterococcus; assay type: functional; summary of the method: as §2
Enterococcus faecium [2] = experiment: Antibacterial activity against linezolid/daptomycin-nonsusceptible vancomycin-susceptible Enterococcus faecium clinical isolate by broth microdilution method; assay type: functional; summary of the method: as §1
[3] = Antibacterial activity against Streptococcus sp. Group G clinical isolate by broth microdilution method; assay type: functional; summary of the method: as §2
Staphylococcus aureus [4] = experiment: Antibacterial activity against methicillin-resistant Staphylococcus aureus; assay type: functional
Enterococcus faecium [5] = experiment: Antibacterial activity against vancomycin-resistant and teichoplanin-susceptible Enterococcus faecium clinical isolate by broth microdilution method; assay type: functional; summary of the method: as §1
Staphylococcus capitis = experiment: Antibacterial activity against daptomycin-nonsusceptible Staphylococcus capitis isolate 1285355 by broth microdilution method; assay type: functional; summary of the method: as §2
Staphylococcus aureus [6] = experiment: Antibacterial activity against methicillin-resistant Staphylococcus aureus clinical isolate by broth microdilution method; assay type: functional; summary of the method: as §1
Enterococcus faecalis [7] = experiment: Antibacterial activity against linezolid/daptomycin-nonsusceptible vancomycin-susceptible Enterococcus faecalis clinical isolate by broth microdilution method; assay type: functional; summary of the method: as §1
Staphylococcus aureus [8] = experiment: Antibacterial activity against daptomycin-nonsusceptible Staphylococcus aureus isolate 1171063 by broth microdilution method; assay type: functional; summary of the method: as §1
Staphylococcus aureus [9] = experiment: Antibacterial activity against daptomycin-nonsusceptible Staphylococcus aureus isolate 1285404 by broth microdilution method
Staphylococcus hominis = experiment: Antibacterial activity against methicillin-susceptible coagulase-negative Staphylococcus hominis clinical isolate by broth microdilution method; assay type: functional; summary of the method: as §1
Staphylococcus aureus [10] = experiment: Antibacterial activity against vancomycin-intermediate methicillin-resistant Staphylococcus aureus NRS1 by broth microdilution method; assay type: functional
Summary of the method: (§3)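 VISA and VRSA strains from the NARSA repository were tested separately from the surveillance isolates. MICs by CLSI broth microdilution in frozen trays with serial dilutions. Quality-control strains run in parallel. Susceptibility categories follow CLSI breakpoints, and methicillin resistance was assigned from the oxacillin MIC.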

Staphylococcus aureus [11] = experiment: Antibacterial activity against vancomycin-intermediate methicillin-resistant Staphylococcus aureus NRS118 by broth microdilution method; assay type: functional; summary of the method: as §3
Mammaliicoccus sciuri = experiment: Antibacterial activity against methicillin-susceptible coagulase-negative Staphylococcus sciuri clinical isolate by broth microdilution method; assay type: functional; summary of the method: as §1
Staphylococcus aureus [12] = experiment: Antibacterial activity against vancomycin-intermediate methicillin-resistant Staphylococcus aureus NRS12 by broth microdilution method; assay type: functional; summary of the method: as §3
Staphylococcus aureus [13] = experiment: Antibacterial activity against vancomycin-intermediate methicillin-resistant Staphylococcus aureus NRS74 by broth microdilution method; assay type: functional; summary of the method: as §3
Staphylococcus aureus [14] = experiment: Antibacterial activity against vancomycin-intermediate methicillin-susceptible Staphylococcus aureus NRS56 by broth microdilution method; assay type: functional; summary of the method: as §3
Enterococcus faecalis [15] = experiment: Antibacterial activity against vancomycin-susceptible Enterococcus faecalis clinical isolate by broth microdilution method; assay type: functional; summary of the method: as §1
Staphylococcus warneri = experiment: Antibacterial activity against methicillin-susceptible coagulase-negative Staphylococcus warneri clinical isolate by broth microdilution method; assay type: functional; summary of the method: as §1
Staphylococcus aureus [16] = experiment: Antibacterial activity against vancomycin-, methicillin-resistant Staphylococcus aureus VRS3 by broth microdilution method; assay type: functional; summary of the method: as §3
Staphylococcus cohnii = experiment: Antibacterial activity against methicillin-susceptible coagulase-negative Staphylococcus cohnii clinical isolate by broth microdilution method; assay type: functional; summary of the method: as §1
Staphylococcus aureus [17] = experiment: Antibacterial activity against daptomycin-nonsusceptible Staphylococcus aureus isolate 1171055 by broth microdilution method; assay type: functional; summary of the method: as §1
Staphylococcus aureus [18] = experiment: Antibacterial activity against daptomycin-nonsusceptible Staphylococcus aureus isolate 1176127 by broth microdilution method; assay type: functional; summary of the method: as §1
Enterococcus faecalis [19] = experiment: Antibacterial activity against vancomycin-resistant and teichoplanin-susceptible Enterococcus faecalis clinical isolate by broth microdilution method; assay type: functional; summary of the method: as §1
Streptococcus pneumoniae = experiment: Antibacterial activity against penicillin intermediate Streptococcus pneumoniae clinical isolate by broth microdilution method; assay type: functional; summary of the method: as §1

SMILES: CCCCCCCCCCNCCN[C@@]1(C)C[C@H](O[C@H]2[C@H](Oc3c4cc5cc3Oc3ccc(cc3Cl)[C@@H](O)[C@@H](NC(=O)[C@@H](CC(C)C)NC)C(=O)N[C@@H](CC(N)=O)C(=O)N[C@H]5C(=O)N[C@H]3C(=O)N[C@H](C(=O)N[C@H](C(=O)O)c5cc(O)c(CNCP(=O)(O)O)c(O)c5-c5cc3ccc5O)[C@H](O)c3ccc(c(Cl)c3)O4)O[C@H](CO)[C@@H](O)[C@@H]2O)O[C@@H](C)[C@H]1O [TELAVANCIN]
- MIC (Enterococcus faecium [1]): 2 µg/mL (≈ 1.14 µM)
- MIC (Staphylococcus): 0.5 µg/mL (≈ 0.285 µM)
- MIC90 (Enterococcus): 1 µg/mL (≈ 0.57 µM)
- MIC (Enterococcus faecium [2]): 0.06 µg/mL (≈ 0.0342 µM)
- MIC [3]: 0.03 µg/mL (≈ 0.0171 µM)
- MIC50 [3]: 0.03 µg/mL (≈ 0.0171 µM)
- MIC90 [3]: 0.06 µg/mL (≈ 0.0342 µM)
- MIC50 (Staphylococcus aureus [4]): 0.14 µM (≈ 0.246 µg/mL)
- MIC50 (Enterococcus faecium [5]): 0.25 µg/mL (≈ 0.142 µM)
- MIC90 (Enterococcus faecium [5]): 2 µg/mL (≈ 1.14 µM)
- MIC (Staphylococcus capitis): 1 µg/mL (≈ 0.57 µM)
- MIC50 (Staphylococcus aureus [6]): 0.25 µg/mL (≈ 0.142 µM)
- MIC90 (Staphylococcus aureus [6]): 0.25 µg/mL (≈ 0.142 µM)
- MIC (Enterococcus faecalis [7]): 1 µg/mL (≈ 0.57 µM)
- MIC (Staphylococcus aureus [8]): 0.5 µg/mL (≈ 0.285 µM)
- MIC (Staphylococcus aureus [9]): 0.25 µg/mL (≈ 0.142 µM)
- MIC50 (Staphylococcus hominis): 0.25 µg/mL (≈ 0.142 µM)
- MIC90 (Staphylococcus hominis): 0.5 µg/mL (≈ 0.285 µM)
- MIC (Staphylococcus aureus [10]): 0.5 µg/mL (≈ 0.285 µM)
- MIC (Staphylococcus aureus [11]): 0.5 µg/mL (≈ 0.285 µM)
- MIC50 (Mammaliicoccus sciuri): 0.25 µg/mL (≈ 0.142 µM)
- MIC90 (Mammaliicoccus sciuri): 0.5 µg/mL (≈ 0.285 µM)
- MIC (Staphylococcus aureus [12]): 0.5 µg/mL (≈ 0.285 µM)
- MIC (Staphylococcus aureus [13]): 1 µg/mL (≈ 0.57 µM)
- MIC (Staphylococcus aureus [14]): 1 µg/mL (≈ 0.57 µM)
- MIC50 (Enterococcus faecalis [15]): 0.5 µg/mL (≈ 0.285 µM)
- MIC90 (Enterococcus faecalis [15]): 1 µg/mL (≈ 0.57 µM)
- MIC50 (Staphylococcus warneri): 0.25 µg/mL (≈ 0.142 µM)
- MIC90 (Staphylococcus warneri): 0.5 µg/mL (≈ 0.285 µM)
- MIC (Staphylococcus aureus [16]): 4 µg/mL (≈ 2.28 µM)
- MIC50 (Staphylococcus cohnii): 0.25 µg/mL (≈ 0.142 µM)
- MIC90 (Staphylococcus cohnii): 0.5 µg/mL (≈ 0.285 µM)
- MIC (Staphylococcus aureus [17]): 0.5 µg/mL (≈ 0.285 µM)
- MIC (Staphylococcus aureus [18]): 0.5 µg/mL (≈ 0.285 µM)
- MIC (Enterococcus faecalis [19]): 0.25 µg/mL (≈ 0.142 µM)
- MIC50 (Streptococcus pneumoniae): 0.015 µg/mL (≈ 0.00854 µM)
- MIC90 (Streptococcus pneumoniae): 0.015 µg/mL (≈ 0.00854 µM)

SMILES: CN[C@H](CC(C)C)C(=O)N[C@H]1C(=O)N[C@@H](CC(N)=O)C(=O)N[C@H]2C(=O)N[C@H]3C(=O)N[C@H](C(=O)N[C@H](C(=O)O)c4cc(O)cc(O)c4-c4cc3ccc4O)[C@H](O)c3ccc(c(Cl)c3)Oc3cc2cc(c3O[C@@H]2O[C@H](CO)[C@@H](O)[C@H](O)[C@H]2O[C@H]2C[C@](C)(N)[C@H](O)[C@H](C)O2)Oc2ccc(cc2Cl)[C@H]1O [VANCOMYCIN]
- MIC (Staphylococcus): 2 µg/mL (≈ 1.38 µM)
- MIC [3]: 0.25 µg/mL (≈ 0.173 µM)
- MIC50 [3]: 0.25 µg/mL (≈ 0.173 µM)
- MIC90 [3]: 0.5 µg/mL (≈ 0.345 µM)
- MIC50 (Staphylococcus aureus [4]): 0.69 µM (≈ 1 µg/mL)
- MIC50 (Enterococcus faecium [5]): 128 µg/mL (≈ 88.3 µM)
- MIC90 (Enterococcus faecium [5]): 512 µg/mL (≈ 353 µM)
- MIC (Staphylococcus capitis): 2 µg/mL (≈ 1.38 µM)
- MIC50 (Staphylococcus aureus [6]): 1 µg/mL (≈ 0.69 µM)
- MIC90 (Staphylococcus aureus [6]): 1 µg/mL (≈ 0.69 µM)
- MIC50 (Staphylococcus hominis): 1 µg/mL (≈ 0.69 µM)
- MIC90 (Staphylococcus hominis): 2 µg/mL (≈ 1.38 µM)
- MIC50 (Mammaliicoccus sciuri): 1 µg/mL (≈ 0.69 µM)
- MIC90 (Mammaliicoccus sciuri): 2 µg/mL (≈ 1.38 µM)
- MIC50 (Enterococcus faecalis [15]): 1 µg/mL (≈ 0.69 µM)
- MIC90 (Enterococcus faecalis [15]): 2 µg/mL (≈ 1.38 µM)
- MIC50 (Staphylococcus warneri): 1 µg/mL (≈ 0.69 µM)
- MIC90 (Staphylococcus warneri): 2 µg/mL (≈ 1.38 µM)
- MIC (Staphylococcus aureus [16]): > 32 µg/mL
- MIC50 (Staphylococcus cohnii): 1 µg/mL (≈ 0.69 µM)
- MIC90 (Staphylococcus cohnii): 2 µg/mL (≈ 1.38 µM)
- MIC (Enterococcus faecalis [19]): 32 µg/mL (≈ 22.1 µM)
- MIC (Streptococcus pneumoniae): 0.25 µg/mL (≈ 0.173 µM)
- MIC50 (Streptococcus pneumoniae): 0.25 µg/mL (≈ 0.173 µM)
- MIC90 (Streptococcus pneumoniae): 0.5 µg/mL (≈ 0.345 µM)
